In brackets after ≈: the same amount, converted by molar mass. Activity calls are given as the source filed them. No cut-off for these calls is given here.
Experiments:
[1] = Half life in lung of methicillin-resistant Staphylococcus aureus infected ddY mouse at 100 mg/kg, ip administered 1 day post infection by paper disk bioassay method; type: ADME, organism-based; parameters: dose 100 mg/kg, route intraperitoneal
Summary of the method: (§1)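 MRSA-infected mice, one day post-inoculation, received a single 100 mg/kg i.p. dose. Serum and lung homogenate collected at 5–120 min, n = 3 per time point. Paper disk bioassay with Bacillus subtilis ATCC 6633, triplicate, 50 µl sample. Detection limits 0.07 µg/ml (serum) and 0.12 µg/ml (lung). Standards in pooled murine matrix, linear-regression curves. Moment analysis.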

[2] = Half life of free unbound fraction in serum of methicillin-resistant Staphylococcus aureus infected ddY mouse at 100 mg/kg, ip administered 1 day post infection by paper disk bioassay method; type: ADME, organism-based; parameters: dose 100 mg/kg, route intraperitoneal; summary of the method: as §1
[3] = Half life in serum of methicillin-resistant Staphylococcus aureus infected ddY mouse at 100 mg/kg, ip administered 1 day post infection by paper disk bioassay method; type: ADME, organism-based; parameters: dose 100 mg/kg, route intraperitoneal; summary of the method: as §1
[4] = Cmax in lung of methicillin-resistant Staphylococcus aureus infected ddY mouse at 100 mg/kg, ip administered 1 day post infection by paper disk bioassay method; type: ADME, organism-based; parameters: dose 100 mg/kg, route intraperitoneal; summary of the method: as §1
[5] = tested on: Serum; experiment: fCmax in serum of methicillin-resistant Staphylococcus aureus infected ddY mouse at 100 mg/kg, ip administered 1 day post infection by paper disk bioassay method; type: ADME, organism-based; parameters: dose 100 mg/kg, route intraperitoneal; settings: in vivo, 24 h; summary of the method: as §1
[6] = Cmax in serum of methicillin-resistant Staphylococcus aureus infected ddY mouse at 100 mg/kg, ip administered 1 day post infection by paper disk bioassay method; type: ADME, organism-based; parameters: dose 100 mg/kg, route intraperitoneal; summary of the method: as §1
[7] = AUC (0 to infinity) in lung of methicillin-resistant Staphylococcus aureus infected ddY mouse at 100 mg/kg, ip administered 1 day post infection by paper disk bioassay method; type: ADME, organism-based; parameters: dose 100 mg/kg, route intraperitoneal, time infinity; summary of the method: as §1
[8] = tested on: Serum; experiment: fAUC (0 to infinity) in serum of methicillin-resistant Staphylococcus aureus infected ddY mouse at 100 mg/kg, ip administered 1 day post infection by paper disk bioassay method; type: ADME, organism-based; parameters: dose 100 mg/kg, route intraperitoneal; settings: in vivo, 24 h; summary of the method: as §1
[9] = AUC (0 to infinity) in serum of methicillin-resistant Staphylococcus aureus infected ddY mouse at 100 mg/kg, ip administered 1 day post infection by paper disk bioassay method; type: ADME, organism-based; parameters: time infinity, dose 100 mg/kg, route intraperitoneal; summary of the method: as §1
[10] = tested on: Staphylococcus aureus; experiment: Antibacterial activity against vancomycin-intermediate Staphylococcus aureus Mu50 infected in ddY mouse assessed as survival of the mouse at 100 mg/kg, ip administered 1 day postinfection measured after 10 days; type: functional; settings: route intraperitoneal
Summary of the method: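 Cyclophosphamide-pretreated (100 mg/kg, days −3 and −1) ddY mice infected i.v. with Mu50 agar beads at 2 x 10^9 to 4 x 10^9 CFU/ml. Treated 100 mg/kg i.p. b.i.d. from day 1 for 10 days. Survival recorded daily for 10 days, n = 10, Kaplan-Meier curves.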

[11] = tested on: Staphylococcus aureus; experiment: Antibacterial activity against vancomycin-intermediate Staphylococcus aureus Mu50 infected in ddY mouse assessed as viable bacteria in lungs at 100 mg/kg, ip administered 1 day postinfection measured after 3 days (Rvb=9.64 +/- 0.63 log CFU/ml); type: functional; settings: route intraperitoneal
[12] = tested on: Staphylococcus aureus; experiment: Antibacterial activity against methicillin-resistant Staphylococcus aureus NUMR101 infected in ddY mouse assessed as viable bacteria in lungs at 100 mg/kg, ip administered 1 day postinfection (Rvb=8.42 +/- 0.50 log CFU/ml); type: functional; settings: route intraperitoneal
[13] = tested on: Staphylococcus aureus; experiment: Antibacterial activity against methicillin-resistant Staphylococcus aureus NUMR101 by broth microdilution method; type: functional
Summary of the method: (§2)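 Broth microdilution in Mueller-Hinton II broth. Inoculum 5 x 10^5 CFU/ml. Drugs dissolved in sterile water just before use.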

[14] = tested on: Staphylococcus aureus; experiment: Antibacterial activity against vancomycin intermediate Staphylococcus aureus Mu50 by broth microdilution method; type: functional; summary of the method: as §2
[15] = T>MIC in serum of methicillin-resistant Staphylococcus aureus infected ddY mouse at 10 mg/kg, ip BID by paper disk bioassay method; type: functional; settings: route intraperitoneal
[16] = fT>MIC in serum of methicillin-resistant Staphylococcus aureus infected ddY mouse at 10 mg/kg, ip BID by paper disk bioassay method; type: functional; settings: route intraperitoneal
[17] = T>MIC in lung of methicillin-resistant Staphylococcus aureus infected ddY mouse at 10 mg/kg, ip BID by paper disk bioassay method; type: functional; settings: route intraperitoneal
[18] = T>MIC in serum in vancomycin intermediate Staphylococcus aureus infected ddY mouse at 100 mg/kg, ip BID by paper disk bioassay method; type: functional; settings: route intraperitoneal
[19] = fT>MIC in serum in vancomycin intermediate Staphylococcus aureus infected ddY mouse at 100 mg/kg, ip BID by paper disk bioassay method; type: functional; settings: route intraperitoneal
[20] = T>MIC in lung in vancomycin intermediate Staphylococcus aureus infected ddY mouse at 100 mg/kg, ip BID by paper disk bioassay method; type: functional; settings: route intraperitoneal
[21] = tested on: Serum; experiment: Protein binding in serum of methicillin-resistant Staphylococcus aureus infected ddY mouse at 100 mg/kg, ip; type: ADME, organism-based; parameters: dose 100 mg/kg, route intraperitoneal; settings: in vivo
[22] = tested on: Staphylococcus aureus; experiment: Antibacterial activity against vancomycin intermediate Staphylococcus aureus Mu50 infected in ddY mouse assessed as decrease in lung abscesses at 100 mg/kg, ip after 3 days; type: functional, organism-based; parameters: dose 100 mg/kg
Summary of the method: (§3)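 Mice pretreated with cyclophosphamide (100 mg/kg, days −3 and −1) and infected i.v. with Mu50 agar beads (4 x 10^7 to 6 x 10^7 CFU/ml). Given 100 mg/kg i.p. b.i.d. for 3 days, then sacrificed. Lungs fixed in formalin and stained with H&E. Abscesses counted per slice, lung area by cross-section paper, n = 3.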

[23] = tested on: Staphylococcus aureus; experiment: Antibacterial activity against vancomycin intermediate Staphylococcus aureus Mu50 infected in ddY mouse assessed as decrease in lung inflammation at 100 mg/kg, ip after 3 days; type: functional, organism-based; parameters: dose 100 mg/kg; summary of the method: as §3
[24] = AUC (0 to infinity) in serum of methicillin-resistant Staphylococcus aureus infected ddY mouse at 100 mg/kg, ip administered 1 day post infection by fluorescence polarization immunoassay; type: ADME, organism-based; parameters: time infinity, dose 100 mg/kg, route intraperitoneal
Summary of the method: (§4)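 Single 100 mg/kg i.p. dose given 1 day after i.v. MRSA NUMR101 agar-bead infection. Mice killed 5, 15, 30, 60, 90, 120 min after dosing, n = 3 per time point. Serum and saline lung homogenate stored at –80°C. Assayed by fluorescence polarization immunoassay (detection limit 2 µg/ml) against standard curves in pooled murine serum or lung homogenate. Parameters by moment analysis.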

[25] = tested on: Serum; experiment: fAUC (0 to infinity) in serum of methicillin-resistant Staphylococcus aureus infected ddY mouse at 100 mg/kg, ip administered 1 day post infection by fluorescence polarization immunoassay; type: ADME, organism-based; parameters: dose 100 mg/kg, route intraperitoneal; settings: in vivo, 24 h; summary of the method: as §4
[26] = AUC (0 to infinity) in lung of methicillin-resistant Staphylococcus aureus infected ddY mouse at 100 mg/kg, ip administered 1 day post infection by fluorescence polarization immunoassay; type: ADME, organism-based; parameters: time infinity, dose 100 mg/kg, route intraperitoneal; summary of the method: as §4
[27] = Cmax in serum of methicillin-resistant Staphylococcus aureus infected ddY mouse at 100 mg/kg, ip administered 1 day post infection by fluorescence polarization immunoassay; type: ADME, organism-based; parameters: dose 100 mg/kg, route intraperitoneal; summary of the method: as §4
[28] = tested on: Serum; experiment: fCmax in serum of methicillin-resistant Staphylococcus aureus infected ddY mouse at 100 mg/kg, ip administered 1 day post infection by fluorescence polarization immunoassay; type: ADME, organism-based; parameters: dose 100 mg/kg, route intraperitoneal; settings: in vivo, 24 h; summary of the method: as §4
[29] = Cmax in lung of methicillin-resistant Staphylococcus aureus infected ddY mouse at 100 mg/kg, ip administered 1 day post infection by fluorescence polarization immunoassay; type: ADME, organism-based; parameters: dose 100 mg/kg, route intraperitoneal; summary of the method: as §4
[30] = Half life in serum of methicillin-resistant Staphylococcus aureus infected ddY mouse at 100 mg/kg, ip administered 1 day post infection by fluorescence polarization immunoassay; type: ADME, organism-based; parameters: dose 100 mg/kg, route intraperitoneal; summary of the method: as §4
[31] = Half life of free unbound fraction in serum of methicillin-resistant Staphylococcus aureus infected ddY mouse at 100 mg/kg, ip administered 1 day post infection by fluorescence polarization immunoassay; type: ADME, organism-based; parameters: dose 100 mg/kg, route intraperitoneal; summary of the method: as §4
[32] = Half life in lung of methicillin-resistant Staphylococcus aureus infected ddY mouse at 100 mg/kg, ip administered 1 day post infection by fluorescence polarization immunoassay; type: ADME, organism-based; parameters: dose 100 mg/kg, route intraperitoneal; summary of the method: as §4
[33] = Ratio of AUC (0 to 24 hrs) in lung in vancomycin intermediate Staphylococcus aureus infected ddY mouse at 100 mg/kg, ip BID to MIC for methicillin-resistant Staphylococcus aureus

SMILES: C[C@H]1C=C(c2csc(SC3=C(C(=O)O)N4C(=O)[C@H]([C@@H](C)O)[C@H]4[C@H]3C)n2)CN1 [RAZUPENEM]
- half-life [1]: 0.61 h
- half-life [2]: 0.84 h
- half-life [3]: 0.84 h
- Cmax [4]: 18000 ng/mL
- fCmax [5]: 25.81 µg/mL
- Cmax [6]: 108000 ng/mL
- AUC(0-inf) [7]: 28.4 µg·h/mL
- fAUC [8]: 30.6 µg·h/mL
- AUC(0-inf) [9]: 127 µg·h/mL
- Activity [10]: 70%
- CFU/ml [11]: 7.42 log CFU/ml
- CFU/ml [12]: 5.5 log CFU/ml
- MIC [13]: 2 µg/mL (≈ 4.91 µM)
- MIC [14]: 2 µg/mL (≈ 4.91 µM)
- fT>MIC [15]: 16.9
- fT>MIC [16]: 2.9
- fT>MIC [17]: 0
- fT>MIC [18]: 28.2
- fT>MIC [19]: 23.6
- fT>MIC [20]: 20.3
- Activity [21]: 76%
- Activity [22]: Active
- Activity [23]: Active

SMILES: CN[C@H](CC(C)C)C(=O)N[C@H]1C(=O)N[C@@H](CC(N)=O)C(=O)N[C@H]2C(=O)N[C@H]3C(=O)N[C@H](C(=O)N[C@H](C(=O)O)c4cc(O)cc(O)c4-c4cc3ccc4O)[C@H](O)c3ccc(c(Cl)c3)Oc3cc2cc(c3O[C@@H]2O[C@H](CO)[C@@H](O)[C@H](O)[C@H]2O[C@H]2C[C@](C)(N)[C@H](O)[C@H](C)O2)Oc2ccc(cc2Cl)[C@H]1O [VANCOMYCIN]
- AUC(0-inf) [24]: 261 µg·h/mL
- Activity [10]: 20%
- CFU/ml [11]: 8.72 log CFU/ml
- CFU/ml [12]: 5.29 log CFU/ml
- fAUC [25]: 196 µg·h/mL
- AUC(0-inf) [26]: 127 µg·h/mL
- Cmax [27]: 60800 ng/mL
- fCmax [28]: 45.6 µg/mL
- Cmax [29]: 38500 ng/mL
- half-life [30]: 2.95 h
- half-life [31]: 2.95 h
- half-life [32]: 1.72 h
- MIC [14]: 8 µg/mL (≈ 5.52 µM)
- Activity [21]: 25%
- AUC0-24/MIC at 10 mg/kg [33]: 31.8 µg/mL

Reference: ChEMBL document CHEMBL1255367, “Potency of SMP-601, a novel carbapenem, in hematogenous murine bronchopneumonia caused by methicillin-resistant and vancomycin-intermediate Staphylococcus aureus” (Antimicrob Agents Chemother, 2008)
